In ChEMBL document CHEMBL3576785, “Differential Targeting of Human Topoisomerase II Isoforms with Small Molecules” (J Med Chem, 2015):
Active and inactive are the calls of the source. The rule behind the calls is not given here.

Legend:
[1] = Cytotoxicity against human NALM6 cells expressing 50% TOP2A assessed as growth inhibition after 5 days by XTT assay; type: functional, cell-based; details: NALM-6, 120 h
In short: (§1)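 Growth inhibition in Nalm-6 wild-type, TOP2A+/- and TOP2B-/- lines. IC50 values are means ±SD of 3 replicate experiments.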

NALM-6 [2] = assay: Selectivity ratio of IC50 for TOP2B double knockout human NALM6 cells to IC50 for wild type human NALM6 cells; type: functional
[3] = Cytotoxicity against TOP2B double knockout human NALM6 cells assessed as growth inhibition after 5 days by XTT assay; type: functional, cell-based; details: NALM-6, 120 h; in short: as §1
[4] = target: DNA topoisomerase 2-alpha (Homo sapiens) (UniProt P11388); assay: Activity of TOP2A in human K562 cells assessed as poisoning activity at 100 uM after 1 hr by TARDIS assay; type: cell-based
In short: (§2)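 TARDIS (trapped in agarose DNA immunostaining) in K562 cells, which express both isoforms at similar levels. Cells given 100 µM analogue, DMSO as vehicle control. Drug-stabilised TOP2–DNA complexes detected with isoform-specific immunofluorescence, TOP2A or TOP2B. Fluorescence quantified and normalised to VP-16-treated cells. Single-dose screen, followed by dose–response.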

K562 = assay: Activity of TOP2 in human K562 cells assessed as poisoning activity by measuring phosphorylation of gamma-H2AX at Ser139 at 100 uM after 1 hr by DAPI staining-based epifluorescence microscopic analysis; type: cell-based
In short: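 K562 cells (human leukaemia, similar expression of both TOP2 isoforms) exposed to 100 µM analogue, DMSO as vehicle control. γ-H2AX (phospho-Ser139 H2AX) detected by immunofluorescence microscopy with nuclear counterstain. Signal quantified in γ-H2AX-positive cells and normalised to VP-16-treated cells.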

NALM-6 [5] = assay: Selectivity ratio of IC50 for human NALM6 cells expressing 50% TOP2A to IC50 for wild type human NALM6 cells; type: functional
[6] = Cytotoxicity against wild type human NALM6 cells assessed as growth inhibition after 5 days by XTT assay; type: functional, cell-based; details: NALM-6, 120 h; in short: as §1
[7] = target: DNA topoisomerase 2-beta (Homo sapiens) (UniProt Q02880); assay: Activity of TOP2B in human K562 cells assessed as poisoning activity at 100 uM after 1 hr by TARDIS assay; type: cell-based; in short: as §2
DNA topoisomerase 2-beta (Homo sapiens), sequence (Q02880 whole entry): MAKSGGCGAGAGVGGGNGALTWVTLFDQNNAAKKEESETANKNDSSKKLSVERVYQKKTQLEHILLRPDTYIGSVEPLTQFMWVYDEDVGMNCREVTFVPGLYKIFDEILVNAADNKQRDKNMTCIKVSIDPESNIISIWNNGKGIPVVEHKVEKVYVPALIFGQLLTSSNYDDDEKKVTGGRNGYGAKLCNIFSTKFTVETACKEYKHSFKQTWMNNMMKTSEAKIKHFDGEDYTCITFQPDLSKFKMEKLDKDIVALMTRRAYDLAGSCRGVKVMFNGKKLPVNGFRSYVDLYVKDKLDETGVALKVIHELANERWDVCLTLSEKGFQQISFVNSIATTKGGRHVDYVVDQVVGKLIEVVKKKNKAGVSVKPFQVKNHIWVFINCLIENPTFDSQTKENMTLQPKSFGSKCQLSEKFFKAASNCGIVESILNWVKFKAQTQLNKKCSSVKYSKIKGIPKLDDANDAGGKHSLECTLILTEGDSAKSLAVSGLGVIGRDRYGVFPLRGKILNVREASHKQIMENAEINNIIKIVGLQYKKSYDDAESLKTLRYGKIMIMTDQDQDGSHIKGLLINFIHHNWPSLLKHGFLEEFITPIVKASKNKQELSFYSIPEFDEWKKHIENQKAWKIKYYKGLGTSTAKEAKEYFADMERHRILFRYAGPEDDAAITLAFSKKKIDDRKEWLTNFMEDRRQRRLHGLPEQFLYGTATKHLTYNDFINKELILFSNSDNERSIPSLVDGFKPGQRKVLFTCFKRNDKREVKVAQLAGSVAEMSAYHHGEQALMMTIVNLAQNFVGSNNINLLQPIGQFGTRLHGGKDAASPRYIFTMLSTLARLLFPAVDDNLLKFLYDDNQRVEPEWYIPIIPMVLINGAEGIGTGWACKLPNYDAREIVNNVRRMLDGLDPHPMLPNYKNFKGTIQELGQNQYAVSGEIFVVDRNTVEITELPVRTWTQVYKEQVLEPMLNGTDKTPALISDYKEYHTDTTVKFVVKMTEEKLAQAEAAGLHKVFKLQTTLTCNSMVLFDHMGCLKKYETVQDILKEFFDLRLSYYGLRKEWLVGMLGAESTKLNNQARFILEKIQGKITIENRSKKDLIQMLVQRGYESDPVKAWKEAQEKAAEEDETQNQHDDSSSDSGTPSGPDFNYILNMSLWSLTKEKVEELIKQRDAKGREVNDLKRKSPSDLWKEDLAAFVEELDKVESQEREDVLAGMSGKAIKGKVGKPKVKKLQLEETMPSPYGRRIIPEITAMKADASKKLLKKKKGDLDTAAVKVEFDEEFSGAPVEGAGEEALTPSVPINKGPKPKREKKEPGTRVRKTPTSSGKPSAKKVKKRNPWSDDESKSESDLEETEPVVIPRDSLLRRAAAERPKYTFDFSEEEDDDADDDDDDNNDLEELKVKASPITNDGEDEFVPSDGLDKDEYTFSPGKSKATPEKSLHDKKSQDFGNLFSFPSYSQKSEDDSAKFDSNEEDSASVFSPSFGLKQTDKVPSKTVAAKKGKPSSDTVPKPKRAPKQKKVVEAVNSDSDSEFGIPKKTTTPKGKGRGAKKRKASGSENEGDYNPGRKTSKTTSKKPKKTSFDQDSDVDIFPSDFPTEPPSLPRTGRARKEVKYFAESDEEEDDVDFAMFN

DNA topoisomerase 2-alpha (Homo sapiens), sequence (P11388 whole entry, canonical isoform): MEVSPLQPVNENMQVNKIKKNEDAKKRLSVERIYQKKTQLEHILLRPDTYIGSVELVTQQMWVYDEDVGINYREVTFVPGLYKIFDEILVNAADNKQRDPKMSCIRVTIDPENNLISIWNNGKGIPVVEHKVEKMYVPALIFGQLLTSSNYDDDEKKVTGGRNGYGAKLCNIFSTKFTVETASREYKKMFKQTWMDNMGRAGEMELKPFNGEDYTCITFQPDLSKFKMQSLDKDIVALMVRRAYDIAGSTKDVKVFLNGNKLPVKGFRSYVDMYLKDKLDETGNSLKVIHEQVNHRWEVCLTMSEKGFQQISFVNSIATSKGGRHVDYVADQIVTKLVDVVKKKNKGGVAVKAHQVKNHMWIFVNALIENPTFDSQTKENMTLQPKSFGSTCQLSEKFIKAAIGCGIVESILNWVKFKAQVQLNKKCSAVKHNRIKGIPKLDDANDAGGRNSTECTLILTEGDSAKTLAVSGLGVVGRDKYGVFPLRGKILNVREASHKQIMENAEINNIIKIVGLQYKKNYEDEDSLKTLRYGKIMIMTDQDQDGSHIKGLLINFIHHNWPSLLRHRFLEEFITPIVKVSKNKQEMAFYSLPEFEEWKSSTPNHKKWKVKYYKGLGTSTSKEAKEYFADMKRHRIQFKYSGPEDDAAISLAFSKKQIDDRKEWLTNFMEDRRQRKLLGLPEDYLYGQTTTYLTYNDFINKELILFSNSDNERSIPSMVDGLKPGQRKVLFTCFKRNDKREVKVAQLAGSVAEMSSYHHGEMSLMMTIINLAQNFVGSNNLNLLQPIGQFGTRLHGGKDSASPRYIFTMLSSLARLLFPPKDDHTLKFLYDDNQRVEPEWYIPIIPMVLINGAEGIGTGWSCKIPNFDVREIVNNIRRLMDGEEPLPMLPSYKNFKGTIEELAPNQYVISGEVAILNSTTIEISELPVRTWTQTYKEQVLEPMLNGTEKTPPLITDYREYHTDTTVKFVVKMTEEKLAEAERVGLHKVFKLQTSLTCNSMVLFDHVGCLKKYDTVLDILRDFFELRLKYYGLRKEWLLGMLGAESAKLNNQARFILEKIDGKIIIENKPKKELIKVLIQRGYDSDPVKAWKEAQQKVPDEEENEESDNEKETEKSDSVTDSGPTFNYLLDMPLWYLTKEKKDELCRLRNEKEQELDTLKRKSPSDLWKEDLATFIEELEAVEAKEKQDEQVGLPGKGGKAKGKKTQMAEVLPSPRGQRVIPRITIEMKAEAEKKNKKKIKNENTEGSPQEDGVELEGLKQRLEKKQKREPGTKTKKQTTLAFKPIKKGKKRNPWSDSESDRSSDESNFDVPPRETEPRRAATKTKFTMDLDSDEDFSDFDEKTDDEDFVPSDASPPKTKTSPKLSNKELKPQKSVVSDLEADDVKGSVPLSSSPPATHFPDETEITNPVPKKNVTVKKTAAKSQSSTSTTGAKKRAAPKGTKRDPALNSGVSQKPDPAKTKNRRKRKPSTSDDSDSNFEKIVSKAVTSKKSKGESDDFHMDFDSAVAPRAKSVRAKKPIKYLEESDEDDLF

What does the source list for COc1cc([C@@H]2c3cc4c(cc3[C@@H](OCc3cn(CCCN(C)C)nn3)[C@H]3COC(=O)[C@H]23)OCO4)cc(OC)c1O?
IC50 [1]: 1900 nM; Ratio IC50 (NALM-6 [2]): 2; IC50 [3]: 2360 nM; Activity [4]: Active; Activity (K562): Active; Ratio IC50 (NALM-6 [5]): 1.6; IC50 [6]: 1200 nM; Activity [7]: Active

For COc1cc([C@@H]2c3cc4c(cc3[C@@H](O[C@@H]3O[C@@H]5CO[C@@H](C)O[C@H]5[C@H](O)[C@H]3O)[C@H]3COC(=O)[C@H]23)OCO4)cc(OC)c1O [ETOPOSIDE], which IC50 [1] is on record?
The IC50 was 234 nM.

What about the “Ratio IC50” value (NALM-6 [2]) of the same compound?
The value was 1.4.

What about the IC50 [3] of the same compound?
Its IC50 is 182 nM.

What about the Activity [4] of the same compound?
The Activity was “Active”.

What about the Activity (K562) of the same compound?
Its Activity is “Active”.

And the “Ratio IC50” value (NALM-6 [5])?
The value was 1.7.

And the IC50 [6]?
Its IC50 is 134 nM.

What about the Activity [7] of the same compound?
The Activity was “Active”.

With COc1cc([C@@H]2c3cc4c(cc3[C@@H](OCc3cn(Cc5ccc(C(=O)O)cc5)nn3)[C@H]3COC(=O)[C@H]23)OCO4)cc(OC)c1OC as the compound, how does the Activity (K562) read?
The Activity was “Active”.

What about the IC50 [6] of the same compound?
The IC50 was over 10000 nM.

For COC(=O)CCCCCn1cc(CO[C@@H]2c3cc4c(cc3[C@@H](c3cc(OC)c(O)c(OC)c3)[C@H]3C(=O)OC[C@@H]32)OCO4)nn1, which Activity [4] is on record?
Its Activity is “Active”.

And the Activity (K562)?
Its Activity is “Active”.

And the IC50 [6]?
Its IC50 is 3900 nM.

What about the Activity [7] of the same compound?
Its Activity is “Active”.

For COc1cc([C@@H]2c3cc4c(cc3[C@@H](OCc3cn(-c5ccc(O)cc5)nn3)[C@H]3COC(=O)[C@H]23)OCO4)cc(OC)c1O, which IC50 [1] is on record?
Its IC50 is 3500 nM.

What about the “Ratio IC50” value (NALM-6 [2]) of the same compound?
Its value is 0.6.

And the IC50 [3]?
Its IC50 is 1920 nM.

What about the Activity [4] of the same compound?
The Activity was “Active”.

And the Activity (K562)?
Its Activity is “Active”.

What about the “Ratio IC50” value (NALM-6 [5]) of the same compound?
The value was 1.

And the IC50 [6]?
Its IC50 is 3400 nM.

And the Activity [7]?
Its Activity is “Active”.

What does the source list for COc1cc([C@@H]2c3cc4c(cc3[C@@H](n3cc(CN(C)C)nn3)[C@H]3COC(=O)[C@H]23)OCO4)cc(OC)c1O?
IC50 [1]: 850 nM; Ratio IC50 (NALM-6 [2]): 2.1; IC50 [3]: 1320 nM; Activity [4]: Active; Activity (K562): Active; Ratio IC50 (NALM-6 [5]): 1.4; IC50 [6]: 620 nM; Activity [7]: Active
